The campaign covered roughly 360,000 compounds. About 1,500 (0.42%) were called active. The sample as a whole holds a higher share of actives than the screen did. Unmarked numbers belong to inactive results.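 The calls were made as follows: active = inhibition above a per-plate cutoff of the control wells' mean inhibition plus 3 SD (cut at about 5.5% in these data); inactive = the rest.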

This experiment concerns methionyl-tRNA synthetase (Trypanosoma brucei brucei). In words: inhibition of trypanosome methionyl-tRNA synthetase – biochemical, luminescence, primary screen (AID 624268).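 Also: 0% = DMSO wells median and 100% = median of wells with control inhibitor compound.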 The settings on record: purified T. brucei MetRS, ATP depletion, Kinase-Glo luminescence; at 11.9 µM; stronger effect = higher value. In outline:
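Dosing: 11.9 µM single point; system: parasite MetRS enzyme; technique: luminescence of leftover ATP; times: 15 min enzyme-compound preincubation, 2 h reaction, 10 min detection, 25 °C; replicates: each compound tested once; read-out basis: percent inhibition relative to median high and low control wells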
A general note: Kinase-Glo measures the ATP left after a reaction by luminescence.
With `O=C1CC(C(=O)O)NC(=S)N1` (centres undefined), the inhibition is 0.05%.

Regarding `O=S(=O)(c1ccc(Br)cc1)N1CCC(c2nc3ccccc3[nH]2)CC1`, the inhibition is 7.1% (active).

With `O=C(CSCc1ccc([N+](=O)[O-])cc1)NCCSCc1ccccc1`, the inhibition was -0.21%.

Turning to `COc1ccc(-n2c(SCC(=O)NCc3ccco3)nnc2-c2c[nH]c3ccccc23)cc1`, the inhibition is 6.44% (active).

Turning to `CCCOn1c(-n2nc(C)cc2C)nc2ccccc2c1=O`, the inhibition was -0.74%.

In the case of `CC(=O)Nc1ccc(NC(=O)[C@@H](NC(=O)c2cccc(C)c2)C(C)C)cc1`, the inhibition is -0.8%.

Turning to `Clc1ccc(-c2cc(-c3ccccn3)on2)c(Cl)c1`, the inhibition is 0.55%.

With `COCCCNCCOCCOc1ccc(Cl)cc1Br`, the inhibition was 1.56%.

Turning to `CCOn1c(=O)c(=O)n(O)c2ccccc21`, the inhibition is 0.13%.

Regarding `O=C(Cn1c(-c2cscn2)nc2ccccc21)Nc1ccc(Cl)cc1`, the inhibition was 4.33%.

Turning to `CCOC(=O)c1cccc(NC(=O)CCc2c(C)nc3ncnn3c2C)c1`, the inhibition is -0.04%.

On to `OCCNc1nc2ccccc2n1-c1ncnc2sc3c(c12)CCC3`, for which the inhibition is 22.8% (active).

As for `O=C(NNS(=O)(=O)c1ccc(F)cc1)C1CCCCC1`, the inhibition is -0.24%.

Consider `O=C(c1cccs1)C1C(c2ccc(Br)cc2)NC(=S)NC1(O)C(F)(F)F` (centres undefined), for which the inhibition is 0.24%.

Regarding `CC(=O)C1(C)N(O)C(C)(C)C(c2cccs2)=[N+]1[O-]` (centres undefined), the inhibition was -1.27%.

For the molecule `Cc1ccc(N(C(=O)C(F)(F)F)C(C(=O)NC2CCCCC2)c2ccncc2)cc1C` (centres undefined), the inhibition is -0.39%.

For the molecule `Cc1ccc(S(=O)(=O)N(C)C)cc1NC(=O)c1ccc(-n2cncn2)c([N+](=O)[O-])c1`, the inhibition is 41% (active).

Consider `NC(=S)NN=Cc1ccc(OC(=O)COc2cc(Cl)c(Cl)cc2Cl)cn1`, for which the inhibition was 0.02%.

In the case of `CCCn1nc(C(=O)NNC(=O)CSCC(=O)Nc2cc(C)on2)c2ccccc2c1=O`, the inhibition is -0.27%.

For `COC(=O)CN1C(=O)[C@H]2[C@@H](/C=C/c3ccccc3)N3C(=O)CN(CC4CC4)C(=O)[C@@]3(Cc3ccccc3)[C@H]2C1=O`, the inhibition was -0.4%.

Regarding `COC(=O)[C@@]12C[C@@H](CC(=O)N3CCC(c4ccccc4)CC3)C(=O)N(Cc3ccccc3)C1=CCC(C)(C)C2`, the inhibition was -0.7%.

On to `O=C(NCCc1ccc(C(F)(F)F)cc1)c1ccc2c(c1)OCO2`, for which the inhibition is -0.15%.

On to `Cc1oc(CC(C)C)c(CN2CCCC2)c1C(=O)O`, for which the inhibition is -0.29%.

Regarding `N#CC(C(=O)c1ccc(S(=O)(=O)N2CCCCCC2)cc1)c1nc2ccccc2[nH]1` (centres undefined), the inhibition is -0.41%.

Take `O=C(c1ccc(NS(=O)(=O)c2ccc3[nH]c(=O)[nH]c3c2)cc1)N1CCCCC1`: the inhibition was -0.5%.

Turning to `Cc1cc(C)cc(OCC(=O)NNC(=O)CCN2C(=O)c3ccccc3C2=O)c1`, the inhibition is 0.2%.

For the molecule `Cc1ccc(-c2cc(=O)[nH]c(NCc3ccccc3)n2)cc1`, the inhibition was 0.58%.

As to `Clc1ccccc1SCc1nc2ccccc2[nH]1`, the inhibition is 7.72% (active).

For the molecule `COc1ccc2[nH]c3nc(SCC(=O)NC4CC4)nnc3c2c1`, the inhibition is 0.12%.

In the case of `O=S(=O)(NCCc1ccc(Cl)cc1)c1cccs1`, the inhibition is 0.22%.

As to `CCCn1c(SCC(=O)Nc2ccc(C)c(S(=O)(=O)N3CCOCC3)c2)n[nH]c1=O`, the inhibition is -1.6%.

`CCOc1ccc(S(=O)(=O)N2CCCCCC2)c2ccccc12`: the inhibition was -0.75%.

Take `CCNC(=O)CC1C(=O)N(c2ccc(OC)cc2)C(=O)N1CCOC` (centres undefined): the inhibition was -0.58%.

On to `CN(C(=O)CSc1nnc(Nc2ccccc2)s1)C1CCS(=O)(=O)C1` (centres undefined), for which the inhibition is 6.74% (active).

Consider `CCOC(=O)CN(C(=O)CN1CCOCC1)c1ccc(Br)cc1`, for which the inhibition is -1.11%.

In the case of `Cc1cc(C(=O)OCC(=O)Nc2ccc(F)c(F)c2)c(C)o1`, the inhibition was 0.47%.

On to `Cn1ccsc1=NC(=O)c1cc(S(=O)(=O)N2CCOCC2)ccc1Cl`, for which the inhibition was 0%.

For `CCN1CCCC1Cn1cnc2c([nH]c3cc(OC)ccc32)c1=O` (centres undefined), the inhibition was 0.01%.

Take `O=C(COC(=O)c1ccc(F)cc1F)Nc1ncccn1`: the inhibition was 0.09%.

`COc1cc(/C=N\NC(=O)c2nonc2N)c(OC)cc1Br`: the inhibition was -0.27%.

Turning to `O=C(NCc1ccccc1)c1cccc(NC(=O)C2CCCCC2)c1`, the inhibition is -0.28%.

`COc1ccc(NC(=O)N2CCCC2C(=O)NCc2ccccc2Cl)cc1` (centres undefined): the inhibition was -0.13%.

As to `O=c1c2ccccc2nc2n1C(CSCc1cccc(C(F)(F)F)c1)CS2` (centres undefined), the inhibition was -1%.

In the case of `O=C(NCCN1CCOCC1)c1ccccc1N1C(=O)[C@@H]2Cc3c([nH]c4ccccc34)C(c3cccc(Cl)c3)N2C1=O` (some centres undefined), the inhibition is 11.4% (active).

On to `COc1ccc(CCNC(=O)CCc2ccccc2O)cc1OC`, for which the inhibition is -0.3%.

On to `CCN(CC)C(=O)C(=O)c1cn(CC(=O)NCc2ccc3c(c2)OCO3)c2ccccc12`, for which the inhibition was 60.8% (active).

With `Cc1ccc(S(=O)(=O)Nc2nc(CN3CCOCC3)nc3sc(C)c(C)c23)cc1`, the inhibition was -0.08%.

As for `O=C(O)C1CCN(c2ccc([N+](=O)[O-])cc2[N+](=O)[O-])CC1`, the inhibition is 0.21%.

As for `Cc1ccc(-c2cnc(C(O)c3cc(Cl)cc(Cl)c3)[nH]2)cc1` (centres undefined), the inhibition was 40.4% (active).

For the molecule `c1ccc2cc3[nH]c(CN4CCCCC4)nc3cc2c1`, the inhibition is 7.35% (active).

On to `NC(=O)c1ccc(-c2csnn2)cc1`, for which the inhibition is -0.49%.

With `O=S(=O)(NCc1ccc(Cl)cc1Cl)c1cccs1`, the inhibition is 18.5% (active).

As to `CC(C)(C)n1cnnc1Sc1ccc([N+](=O)[O-])cn1`, the inhibition was -0.07%.

For the molecule `Cc1ccc(N2C(=O)CC(NCc3ccc4c(c3)OCO4)C2=O)cc1Cl` (centres undefined), the inhibition was 12.1% (active).

Turning to `O=c1cnnc(Nc2ccccc2F)[nH]1`, the inhibition is 0.6%.

On to `CC(=O)C(CC(=O)N1CCCC1)C(=O)Nc1ccc(Cl)cc1` (centres undefined), for which the inhibition was -0.19%.

For `COCc1nnc(NC(=O)CS(=O)(=O)Cc2ccccc2)s1`, the inhibition is 0.23%.

For `OCC1(CCc2ccccc2)CCN(Cc2ccc3nsnc3c2)CC1`, the inhibition was 0.28%.

On to `Cc1ccc(NN=C2C(=O)OC(C)(C)OC2=O)c(C)c1`, for which the inhibition is 0.27%.

`CSCC[C@H](NC(=O)NCc1cccs1)C(=O)O`: the inhibition was 2.05%.

Consider `Cc1ccnc2nc(C(=O)OCC(=O)N(CC(C)C)CC(C)C)nn12`, for which the inhibition is -0.19%.

Take `COc1ccccc1-n1c(SCC(=O)Nc2ccc(Cl)cc2)nc(O)c(Cc2ccccc2)c1=O`: the inhibition was 55.1% (active).

Take `NC(=O)CC[C@@H]1NC(=O)[C@@H]2CCCN2C(=O)c2cc([N+](=O)[O-])cc(F)c2NCCC[C@@H](C(N)=O)NC1=O`: the inhibition was -0.23%.

As to `N#CCc1c[nH]c2ccc([N+](=O)[O-])cc12`, the inhibition was -0.24%.

Regarding `COc1ccc(C)cc1-n1nnnc1SCc1nc2ccccc2c(=O)[nH]1`, the inhibition is 0.31%.

In the case of `COc1ccc(CCNC(=O)C2CC3Cn4c(nc5cc(C)c(C)cc54)C3N2C)cc1` (centres undefined), the inhibition was 0.64%.

As for `CCOC(=O)c1ccc2[nH]c(C)c(CN3CCN(C)CC3)c(=O)c2c1`, the inhibition is -0.39%.

In the case of `CC1(C(=O)NS(=O)(=O)c2ccccc2)CCN1C(=O)C1CCCCC1` (centres undefined), the inhibition was -0.08%.

For `CCO[C@H]1OC(C(=O)Nc2ccccc2)=C[C@@H](C2CC2)[C@@H]1CCCO`, the inhibition is -0.28%.

For `C=CCSc1nsc(NC(=O)Nc2cccc(C(C)=O)c2)n1`, the inhibition is -1.33%.

For `COC(=O)CN1C(=S)N(c2ccccc2)C(=O)C1CC(=O)Nc1ccc(Cl)cc1` (centres undefined), the inhibition is 12% (active).

For `C[N+](C)(C)CCOP(=O)([O-])OC[C@H](O)CO`, the inhibition was -0.22%.

On to `CC(=N\NC(=O)c1cc(Br)ccc1O)/C(=N/O)C(=O)Nc1ccccc1`, for which the inhibition was 7.43% (active).

As for `CN(C)CCn1c(=S)[nH]c2ccc(Cl)cc2c1=O`, the inhibition was 0.6%.

As for `COc1ccccc1CCC(=O)OCC(=O)N1CCN(S(=O)(=O)c2ccc(C)cc2C)CC1`, the inhibition was -0.39%.

On to `C=CCN1CCN(C(=O)CCCc2ccccc2)CC1`, for which the inhibition is 0.23%.

Turning to `O=C(Nc1nsc(-c2ccccc2)n1)c1ccncc1`, the inhibition is -1.68%.

For the molecule `Cc1ccc(CC2CC(=O)N(c3ccc4c(c3)OCCO4)C2=O)cc1` (centres undefined), the inhibition was -0.24%.

For the molecule `O=C(O)c1ccc(NS(=O)(=O)c2ccc3c(c2)C(=O)c2cc(S(=O)(=O)Nc4ccc(C(=O)O)cc4)ccc2-3)cc1`, the inhibition is 5.69% (active).

On to `CCc1ccc(N(CC(=O)Nc2sc3c(c2C(=O)OC)CCCC3)S(C)(=O)=O)cc1`, for which the inhibition was 0.46%.

In the case of `O=C(Cn1c2[n+](c3ccc(C(F)(F)F)cc31)CCCCC2)Nc1c(F)cccc1F`, the inhibition was 17.2% (active).

For the molecule `S=c1[nH]nc(CSCc2ccc(Cl)cc2Cl)n1-c1ccccc1`, the inhibition is 6.2% (active).

For `Cc1csc(=O)n1CCC(=O)OCC(=O)NNC(=O)c1ccc(Br)cc1`, the inhibition was -0.33%.

For the molecule `O=C(NCc1ccco1)c1sc2cccc(F)c2c1Cl`, the inhibition was -1.04%.

With `Cc1ccc(OCCOCCOc2ccc(Br)cc2/C=N\NC(=O)c2ccncc2)cc1`, the inhibition is 0.03%.

Turning to `Cc1ccc(C)c2[nH]c(=O)c(CCNC(=O)CC(C)C)cc12`, the inhibition is 0.44%.

On to `O=C(O)c1cc2c(cc1NC(=O)c1c(F)cccc1Cl)OCCCO2`, for which the inhibition was 0.17%.

`CCOc1ccc(C(=O)Nc2cc(Cl)ccc2-n2cncn2)cc1OC`: the inhibition is -0.61%.

Consider `O=C(c1ccc(N2CCCC2=O)cc1)N1CCN(c2ccc(C(F)(F)F)cc2[N+](=O)[O-])CC1`, for which the inhibition was -0.05%.

In the case of `Cc1ccc(CNC(=O)CSc2nnc3c(n2)[nH]c2ccc(F)cc23)cc1`, the inhibition is 15.6% (active).

For the molecule `Brc1cnc2ccccc2c1N1CCCCC1`, the inhibition was -0.62%.

Turning to `CCN(CC(=O)NCCc1ccccc1)S(=O)(=O)c1ccccc1`, the inhibition was 1.61%.

On to `CCOc1ccc(NC(=O)N2CC=C(n3c(=O)[nH]c4ccccc43)CC2)cc1`, for which the inhibition is -0.02%.

With `O=C(Nc1ccc(N2CCOCC2)cc1)c1cccc2c(-c3ccc(F)c(F)c3)coc12`, the inhibition is -0.14%.

In general, inhibition refers to the change of the read-out against control, counted positive when it falls.
